In ChEMBL document CHEMBL4414599, “Selective Phenylimidazole-Based Inhibitors of the Mycobacterium tuberculosis Proteasome” (J Med Chem, 2019) one finds IC50, selectivity ratio and inhibition data, which are given here for 9 compounds.

Data set [1] can be described thus: (§1) Inhibition of Mycobacterium tuberculosis 20S open gate mutant using Suc-LLVY-AMC as substrate and measured every 30 secs for 30 mins by microtiter plate assay. An outline of the steps:
(§2)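 Mtb20S open-gate form, expressed and purified in-house, 8 nM in the enzyme solution. Buffer: 20 mM HEPES pH 7.5, 0.5 mM EDTA, 0.1 mg/mL BSA. Suc-LLVY-AMC at 100 µM final. Run at 25 °C with a three-fold inhibitor dilution series, DMSO under 0.5% final. Fluorescence 340/460 nm read every 30 s for 30 min. Rates fitted against log inhibitor concentration to give IC50; triplicate wells.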

For data set [2], the system named is human 20S proteasome subunit beta-5i versus Mycobacterium tuberculosis 20S open gate mutant. The data set is described as follows: Selectivity index, ratio of IC50 for human 20S proteasome subunit beta-5i to IC50 for Mycobacterium tuberculosis 20S open gate mutant. The format is toxicity. The following applies: read-out: Ratio IC50.
Data set [3] has as its system human 20S proteasome subunit beta-5c versus Mycobacterium tuberculosis 20S open gate mutant. The data set is described as follows: Selectivity index, ratio of IC50 for human 20S proteasome subunit beta-5c to IC50 for Mycobacterium tuberculosis 20S open gate mutant. The format is toxicity. To be noted: read-out: Ratio IC50.
Data set [4] relates to Mycobacterium tuberculosis. The data set is described as §1. The method in brief:
as §2

`Cc1cc(C(=O)N[C@@H](CC(=O)N2CCC[C@@H]2c2ccccc2)C(=O)N[C@@H](C)c2ncc(-c3ccccc3F)[nH]2)no1` registered a concentration for half-maximal inhibition (IC50) in data set [1] of 0.008 µM. Moreover, the selectivity ratio in data set [2] and in data set [3] was over 12500 in each case.

On to `Cc1cc(C(=O)N[C@@H](CC(=O)N2CCCC[C@@H]2C)C(=O)N[C@@H](C)C(=O)NCc2ccc(F)cc2F)no1`, for which the inhibition entry in data set [4] was “Dose-dependent effect”. In addition, half-maximal inhibition in data set [1] (IC50) required 0.007 µM. Further, the selectivity ratio in data set [2] came out at 3.7; in data set [3], 202.

Turning to `Cc1cc(C(=O)N[C@@H](CC(=O)N2CCC[C@@H]2c2ccccc2)C(=O)N[C@@H](C)C(=O)NCc2ccc(F)cc2F)no1`, the inhibition entry in data set [4] was “Dose-dependent effect”. For the same compound, it took 0.003 µM to reach half-maximal inhibition in data set [1] (IC50). The selectivity ratio in data set [2] was 2630; in data set [3], over 33300.

With `Cc1cc(C(=O)N[C@@H](CC(=O)N2CCC[C@@H]2c2ccccc2)C(=O)N[C@@H](C)c2ncc(-c3ccc(F)cc3F)[nH]2)no1`, in data set [1], 0.013 µM corresponded to half-maximal inhibition (IC50). Also, the selectivity ratio in data set [2] and in data set [3] was over 7700 throughout.

For the compound `Cc1cc(C(=O)N[C@@H](CC(=O)N2CCC[C@@H]2c2ccccc2)C(=O)N[C@@H](C)C(=O)NCc2c(F)cccc2F)no1`, the inhibition result in data set [4] is “Dose-dependent effect”. In data set [1], this compound displayed an IC50 of 0.007 µM. In addition, the selectivity ratio in data set [2] was 2870; in data set [3] it was over 14300.

For `COc1ccccc1CNC(=O)[C@H](C)NC(=O)[C@H](CC(=O)N1CCC[C@@H]1c1ccccc1)NC(=O)c1cc(C)on1`, the inhibition entry in data set [4] is “Dose-dependent effect”. The same compound had a concentration for half-maximal inhibition (IC50) in data set [1] of 0.065 µM. Besides, the selectivity ratio in data set [2] and in data set [3] was over 1500 each time.

Regarding `Cc1cc(C(=O)N[C@@H](CC(=O)N2CCC[C@@H]2c2ccccc2)C(=O)N[C@@H](C)c2ncc(-c3ccccc3)[nH]2)no1`, the 50% inhibitory concentration (IC50) in data set [1] is 0.025 µM. Further, the selectivity ratio in data set [2] and in data set [3] was over 4000 throughout.

`CC[C@@H]1CCCCN1C(=O)C[C@H](NC(=O)CCC(C)C)C(=O)N[C@@H](C)c1ncc(-c2ccc(F)cc2F)[nH]1` showed an IC50 in data set [1] of 0.03 µM. This lies in the double-digit nanomolar range.

On to `Cc1cc(C(=O)N[C@@H](CC(=O)N2CCCC[C@@H]2C)C(=O)N[C@@H](C)c2ncc(-c3ccccc3)[nH]2)no1`, for which, in data set [1], the midpoint of inhibition, the IC50, lay at 0.47 µM.
